Results taken from ChEMBL document CHEMBL1138056, “Potent benzimidazole sulfonamide protein tyrosine phosphatase 1B inhibitors containing the heterocyclic (S)-isothiazolidinone phosphotyrosine mimetic” (J Med Chem, 2006).

How the values were obtained:
[1] = target: T1, Tyrosine-protein phosphatase non-receptor type 1 (Homo sapiens, UniProt P18031); experiment: Inhibition of PTP1B by pNPP assay
T1 sequence (P18031 whole entry): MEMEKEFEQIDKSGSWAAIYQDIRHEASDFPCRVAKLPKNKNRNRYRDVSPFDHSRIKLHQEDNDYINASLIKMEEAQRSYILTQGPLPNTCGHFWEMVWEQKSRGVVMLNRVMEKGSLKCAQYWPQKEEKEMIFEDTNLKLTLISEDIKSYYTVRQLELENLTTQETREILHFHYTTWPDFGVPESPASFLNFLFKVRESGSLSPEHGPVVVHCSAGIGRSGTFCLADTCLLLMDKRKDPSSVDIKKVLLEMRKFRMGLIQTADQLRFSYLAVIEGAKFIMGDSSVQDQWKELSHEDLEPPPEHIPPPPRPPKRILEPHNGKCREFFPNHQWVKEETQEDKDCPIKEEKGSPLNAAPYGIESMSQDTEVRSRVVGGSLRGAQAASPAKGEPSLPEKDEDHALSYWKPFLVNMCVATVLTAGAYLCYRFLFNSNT

[2] = target: T2, Tyrosine-protein phosphatase non-receptor type 1 (Homo sapiens) (UniProt P18031); experiment: Increase in phosphorylation level of human insulin receptor transfected in HEK293 cells at 80 uM; type: functional, cell-based
T2 sequence (whole entry): T1 sequence (P18031 whole entry)
Procedure, shortened: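 HEK293-MSR cells cotransfected with full-length human PTP1B and insulin receptor plasmids, attached 24 h, then treated 16 h in serum-free DMEM (0.4% DMSO final). Lysed on ice; IR phosphorylated at Y1162/Y1163 measured by ELISA and normalized to total protein (BCA). Expressed as fold shift; averages of triplicates from the same day.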

[3] = Permeability across Caco-2 cell membrane; type: ADME, cell-based; settings: human, read-out: permeability

## COc1ccc(S(=O)(=O)NC(Cc2ccc(C3CC(=O)NS3(=O)=O)cc2)c2nc3ccccc3[nH]2)cc1 (configuration not stated)
[1]
  IC50: 94 nM

## O=C1CC(c2ccc(CC(NS(=O)(=O)c3cccc(Cl)c3Cl)c3nc4ccccc4[nH]3)cc2)S(=O)(=O)N1 (configuration not stated)
[1]
  IC50: 240 nM

## O=C1C[C@@H](c2ccc(C[C@H](NS(=O)(=O)c3cccc(F)c3)c3nc4ccccc4[nH]3)cc2F)S(=O)(=O)[N-]1.[Na+]
[2]
  Activity: 1.1
[3]
  Papp: < 0.1 ×10⁻⁶ cm/s
[1]
  IC50: 15 nM

## O=C1CC(c2ccc(CC(NS(=O)(=O)c3c(F)cccc3F)c3nc4ccccc4[nH]3)cc2)S(=O)(=O)N1 (configuration not stated)
[1]
  IC50: 160 nM

## O=C1CC(c2ccc(CC(NS(=O)(=O)c3ccc(-c4ccccc4)cc3)c3nc4ccccc4[nH]3)cc2)S(=O)(=O)N1 (configuration not stated)
[1]
  IC50: 80 nM

## O=C1CC(c2ccc(CC(NS(=O)(=O)c3ccc(F)cc3)c3nc4ccccc4[nH]3)cc2)S(=O)(=O)N1 (configuration not stated)
[1]
  IC50: 80 nM

## O=C1CC(c2ccc(CC(NS(=O)(=O)c3ccc(Br)cc3)c3nc4ccccc4[nH]3)cc2)S(=O)(=O)N1 (configuration not stated)
[1]
  IC50: 110 nM

## O=C(CCc1ccccc1)N[C@@H](Cc1ccc([C@@H]2CC(=O)NS2(=O)=O)cc1)c1nc2ccccc2[nH]1
[1]
  IC50: 600 nM

## Cc1cc(C[C@H](NS(=O)(=O)c2ccccc2C#N)c2nc3ccccc3[nH]2)ccc1[C@@H]1CC(=O)[N-]S1(=O)=O.[Na+]
[2]
  Activity: 1.4
[3]
  Papp: < 0.1 ×10⁻⁶ cm/s
[1]
  IC50: 18 nM

## O=C1CC(c2ccc(CC(NS(=O)(=O)c3ccccc3Cl)c3nc4ccccc4[nH]3)cc2)S(=O)(=O)N1 (configuration not stated)
[1]
  IC50: 160 nM

## N#Cc1ccc(S(=O)(=O)NC(Cc2ccc(C3CC(=O)NS3(=O)=O)cc2)c2nc3ccccc3[nH]2)cc1 (configuration not stated)
[1]
  IC50: 63 nM

## O=C1CC(c2ccc(CC(NS(=O)(=O)c3cc(F)cc(F)c3)c3nc4ccccc4[nH]3)cc2)S(=O)(=O)N1 (configuration not stated)
[1]
  IC50: 72 nM

## O=C1CC(c2ccc(CC(NS(=O)(=O)c3cc(Cl)cc(Cl)c3)c3nc4ccccc4[nH]3)cc2)S(=O)(=O)N1 (configuration not stated)
[1]
  IC50: 51 nM

## Cc1cccc(S(=O)(=O)NC(Cc2ccc(C3CC(=O)NS3(=O)=O)cc2)c2nc3ccccc3[nH]2)c1 (configuration not stated)
[1]
  IC50: 85 nM

## CS(=O)(=O)N[C@@H](Cc1ccc([C@@H]2CC(=O)NS2(=O)=O)cc1)c1nc2ccccc2[nH]1
[1]
  IC50: 590 nM

## CC(=O)N[C@@H](Cc1ccc([C@@H]2CC(=O)NS2(=O)=O)cc1)c1nc2ccccc2[nH]1
[1]
  IC50: 940 nM

## Cc1cccc2[nH]c(C(Cc3ccc(C4CC(=O)NS4(=O)=O)cc3)NS(=O)(=O)c3ccc(-c4ccccc4)cc3)nc12 (configuration not stated)
[1]
  IC50: 190 nM

## Cc1ccc(S(=O)(=O)NC(Cc2ccc(C3CC(=O)NS3(=O)=O)cc2)c2nc3ccccc3[nH]2)cc1 (configuration not stated)
[1]
  IC50: 80 nM

## O=C1CC(c2ccc(CC(NS(=O)(=O)c3cccc(C(F)(F)F)c3)c3nc4ccccc4[nH]3)cc2)S(=O)(=O)N1 (configuration not stated)
[1]
  IC50: 67 nM

## O=C1CC(c2ccc(CC(NS(=O)(=O)c3ccc(-c4ccccc4)cc3)c3nc4cc(C(F)(F)F)ccc4[nH]3)cc2)S(=O)(=O)N1 (configuration not stated)
[1]
  IC50: 160 nM

## O=C1CC(c2ccc(CC(NS(=O)(=O)c3cccc(Cl)c3)c3nc4ccccc4[nH]3)cc2)S(=O)(=O)N1 (configuration not stated)
[1]
  IC50: 60 nM

## N#Cc1ccccc1S(=O)(=O)NC(Cc1ccc(C2CC(=O)NS2(=O)=O)cc1)c1nc2ccccc2[nH]1 (configuration not stated)
[1]
  IC50: 45 nM

## O=C1C[C@@H](c2ccc(C[C@H](NS(=O)(=O)c3ccccc3)c3nc4ccccc4[nH]3)cc2)S(=O)(=O)[N-]1.[Na+]
[2]
  Activity: 1
[3]
  Papp: 0.4 ×10⁻⁶ cm/s
[1]
  IC50: 32 nM

## O=C1CC(c2ccc(CC(NS(=O)(=O)c3ccccc3Br)c3nc4ccccc4[nH]3)cc2)S(=O)(=O)N1 (configuration not stated)
[1]
  IC50: 170 nM

## O=C1CC(c2ccc(CC(NS(=O)(=O)c3ccc(F)c(F)c3)c3nc4ccccc4[nH]3)cc2)S(=O)(=O)N1 (configuration not stated)
[1]
  IC50: 110 nM

## Cc1ccccc1S(=O)(=O)NC(Cc1ccc(C2CC(=O)NS2(=O)=O)cc1)c1nc2ccccc2[nH]1 (configuration not stated)
[1]
  IC50: 300 nM

## Cc1ccc2[nH]c(C(Cc3ccc(C4CC(=O)NS4(=O)=O)cc3)NS(=O)(=O)c3ccc(-c4ccccc4)cc3)nc2c1 (configuration not stated)
[1]
  IC50: 140 nM

## COc1cccc(S(=O)(=O)NC(Cc2ccc(C3CC(=O)NS3(=O)=O)cc2)c2nc3ccccc3[nH]2)c1 (configuration not stated)
[1]
  IC50: 48 nM

## O=C1CC(c2ccc(CC(NS(=O)(=O)c3ccccc3F)c3nc4ccccc4[nH]3)cc2)S(=O)(=O)N1 (configuration not stated)
[1]
  IC50: 120 nM

## Cc1cc(C[C@H](NS(=O)(=O)c2ccc(Br)c(C(F)(F)F)c2)c2nc3ccccc3[nH]2)ccc1[C@@H]1CC(=O)[N-]S1(=O)=O.[Na+]
[2]
  Activity: 2
[3]
  Papp: < 0.1 ×10⁻⁶ cm/s
[1]
  IC50: 16 nM

## O=C1CC(c2ccc(CC(NS(=O)(=O)c3cccc(Br)c3)c3nc4ccccc4[nH]3)cc2)S(=O)(=O)N1 (configuration not stated)
[1]
  IC50: 77 nM

## O=C1CC(c2ccc(CC(NS(=O)(=O)c3cccc(F)c3)c3nc4ccccc4[nH]3)cc2)S(=O)(=O)N1 (configuration not stated)
[1]
  IC50: 43 nM

## Cc1cc(C[C@H](NS(=O)(=O)c2cccc(Cl)c2)c2nc3ccccc3[nH]2)ccc1[C@@H]1CC(=O)[N-]S1(=O)=O.[Na+]
[2]
  Activity: 1.9
[3]
  Papp: 0.2 ×10⁻⁶ cm/s
[1]
  IC50: 76 nM

## O=C1CC(c2ccc(C[C@H](NS(=O)(=O)c3ccccc3)c3nc4ccccc4[nH]3)cc2F)S(=O)(=O)[N-]1.[Na+] (some centres not stated)
[2]
  Activity: 1.6
[3]
  Papp: 0.2 ×10⁻⁶ cm/s
[1]
  IC50: 18 nM

## Cc1cc(C[C@H](NS(=O)(=O)c2ccccc2)c2nc3ccccc3[nH]2)ccc1[C@@H]1CC(=O)[N-]S1(=O)=O.[Na+]
[2]
  Activity: 2.8
[3]
  Papp: 0.4 ×10⁻⁶ cm/s

## O=C1CC(c2ccc(CC(NS(=O)(=O)c3ccc(Cl)cc3Cl)c3nc4ccccc4[nH]3)cc2)S(=O)(=O)N1 (configuration not stated)
[1]
  IC50: 280 nM

## O=C1CC(c2ccc(CC(NS(=O)(=O)c3ccc(-c4ccccc4)cc3)c3nc4cc(Cl)ccc4[nH]3)cc2)S(=O)(=O)N1 (configuration not stated)
[1]
  IC50: 140 nM

## O=C1CC(c2ccc(CC(NS(=O)(=O)c3ccccc3C(F)(F)F)c3nc4ccccc4[nH]3)cc2)S(=O)(=O)N1 (configuration not stated)
[1]
  IC50: 130 nM

## O=C1CC(c2ccc(CC(NS(=O)(=O)c3cc(F)ccc3F)c3nc4ccccc4[nH]3)cc2)S(=O)(=O)N1 (configuration not stated)
[1]
  IC50: 140 nM

## O=C1CC(c2ccc(C[C@H](NS(=O)(=O)c3ccccc3)c3nc4ccccc4[nH]3)cc2Br)S(=O)(=O)[N-]1.[Na+] (some centres not stated)
[2]
  Activity: 0.7
[3]
  Papp: < 0.1 ×10⁻⁶ cm/s
[1]
  IC50: 340 nM

## O=C1CC(c2ccc(CC(NS(=O)(=O)c3ccc(Cl)c(Cl)c3)c3nc4ccccc4[nH]3)cc2)S(=O)(=O)N1 (configuration not stated)
[1]
  IC50: 79 nM

## Cc1cc(C[C@H](NS(=O)(=O)c2ccccc2)c2nc3ccccc3[nH]2)ccc1[C@H]1CC(=O)NS1(=O)=O
[2]
  Activity: 1

## COC(=O)c1ccc2[nH]c(C(Cc3ccc(C4CC(=O)NS4(=O)=O)cc3)NS(=O)(=O)c3ccc(-c4ccccc4)cc3)nc2c1 (configuration not stated)
[1]
  IC50: 150 nM

## O=C1CC(c2ccc(CC(NS(=O)(=O)c3ccc(C(F)(F)F)cc3)c3nc4ccccc4[nH]3)cc2)S(=O)(=O)N1 (configuration not stated)
[1]
  IC50: 51 nM

## O=C1CC(c2ccc(CC(NS(=O)(=O)c3c(Cl)cccc3Cl)c3nc4ccccc4[nH]3)cc2)S(=O)(=O)N1 (configuration not stated)
[1]
  IC50: 460 nM

## CC(C)(C)c1cccc2[nH]c(C(Cc3ccc(C4CC(=O)NS4(=O)=O)cc3)NS(=O)(=O)c3ccc(-c4ccccc4)cc3)nc12 (configuration not stated)
[1]
  IC50: 460 nM

## COc1ccc2[nH]c(C(Cc3ccc(C4CC(=O)NS4(=O)=O)cc3)NS(=O)(=O)c3ccc(-c4ccccc4)cc3)nc2c1 (configuration not stated)
[1]
  IC50: 130 nM

## O=C1CC(c2ccc(CC(NS(=O)(=O)c3cc(Cl)ccc3Cl)c3nc4ccccc4[nH]3)cc2)S(=O)(=O)N1 (configuration not stated)
[1]
  IC50: 160 nM

## O=C1C[C@@H](c2ccc(C[C@H](NS(=O)(=O)c3ccccc3)c3nc4ccccc4[nH]3)cc2Cl)S(=O)(=O)[N-]1.[Na+]
[2]
  Activity: 1
[3]
  Papp: < 0.1 ×10⁻⁶ cm/s
[1]
  IC50: 50 nM

## N#Cc1ccc2nc(C(Cc3ccc(C4CC(=O)NS4(=O)=O)cc3)NS(=O)(=O)c3ccc(-c4ccccc4)cc3)[nH]c2c1 (configuration not stated)
[1]
  IC50: 53 nM

## CC(=O)N[C@@H](Cc1ccccc1)C(=O)N[C@@H](Cc1ccc([C@@H]2CC(=O)NS2(=O)=O)cc1)C(N)=O
[1]
  IC50: 240 nM

## O=C1CC(c2ccc(CC(NS(=O)(=O)c3ccc(F)cc3F)c3nc4ccccc4[nH]3)cc2)S(=O)(=O)N1 (configuration not stated)
[1]
  IC50: 110 nM

## O=C1CC(c2ccc(CC(NS(=O)(=O)c3ccc(-c4ccccc4)cc3)c3nc4c(O)cccc4[nH]3)cc2)S(=O)(=O)N1 (configuration not stated)
[1]
  IC50: 240 nM

## O=C1CC(c2ccc(CC(NS(=O)(=O)c3ccc(-c4ccccc4)cc3)c3nc4cc(F)ccc4[nH]3)cc2)S(=O)(=O)N1 (configuration not stated)
[1]
  IC50: 120 nM

## O=C1CC(c2ccc(CC(NS(=O)(=O)c3ccc(Cl)cc3)c3nc4ccccc4[nH]3)cc2)S(=O)(=O)N1 (configuration not stated)
[1]
  IC50: 110 nM
